Assay results as given in ChEMBL document CHEMBL1137305, “High antiplasmodial activity of novel plasmepsins I and II inhibitors” (J Med Chem, 2006).
pIC50, pKi: −log10 of the molar value. Calls of active or inactive are those of the source. The calls are words filed in the database; no cut-off is given here.

Experiments:
Plasmodium falciparum [1] = assay: Antiplasmodial activity against chloroquine-resistant Plasmodium falciparum W2; assay type: functional, organism-based
Summary of the method: (§1)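 P. falciparum (D10 and W2) grown in human A+ red cells, RPMI 1640 with 10% heat-inactivated A+ plasma, 37 °C, 1% O2/5% CO2/94% N2. Asynchronous cultures, 1-1.5% parasitemia, 1% hematocrit, exposed to serial dilutions (DMSO <1% final) for 72 h. IC50 is the mean of ≥3 experiments in duplicate.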

Plasmepsin II = Plasmepsin II (Plasmodium falciparum, UniProt P46925); assay: Inhibition of Plasmodium falciparum recombinant PLM2
Sequence of Plasmepsin II (P46925 whole entry): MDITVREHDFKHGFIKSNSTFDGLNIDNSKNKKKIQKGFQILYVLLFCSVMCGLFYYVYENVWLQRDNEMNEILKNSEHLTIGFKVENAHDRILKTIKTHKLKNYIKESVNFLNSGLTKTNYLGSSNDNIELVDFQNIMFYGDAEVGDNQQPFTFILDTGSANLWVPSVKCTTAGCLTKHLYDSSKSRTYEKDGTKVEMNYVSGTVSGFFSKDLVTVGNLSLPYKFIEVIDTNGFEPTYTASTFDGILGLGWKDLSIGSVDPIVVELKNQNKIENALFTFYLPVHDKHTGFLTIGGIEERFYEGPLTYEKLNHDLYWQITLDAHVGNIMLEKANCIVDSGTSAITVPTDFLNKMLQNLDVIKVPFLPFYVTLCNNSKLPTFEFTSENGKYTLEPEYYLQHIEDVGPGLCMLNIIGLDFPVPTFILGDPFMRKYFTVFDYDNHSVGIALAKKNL
Summary of the method: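 Recombinant pro-PLM II (E. coli BL21(DE3) pLysS, refolded from inclusion bodies) activated in 100 mM sodium acetate pH 4.7, 37 °C, 90 min. Cleavage of Lys-Glu-Phe-Val-Phe-NPhe-Ala-Leu-Lys followed at 300 nm. Inhibitors at 1-100 nM, 1% DMSO final. Ki from IC50 via Cheng-Prusoff using Michaelis-Menten Km. Mean ± SD, at least two experiments in triplicate.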

Plasmodium falciparum [2] = assay: Antiplasmodial activity against chloroquine-sensitive Plasmodium falciparum D10; assay type: functional, organism-based; summary of the method: as §1
Plasmepsin I = Plasmepsin I (Plasmodium falciparum, UniProt P39898); assay: Inhibition of Plasmodium falciparum recombinant PLM1
Sequence of Plasmepsin I (P39898 whole entry): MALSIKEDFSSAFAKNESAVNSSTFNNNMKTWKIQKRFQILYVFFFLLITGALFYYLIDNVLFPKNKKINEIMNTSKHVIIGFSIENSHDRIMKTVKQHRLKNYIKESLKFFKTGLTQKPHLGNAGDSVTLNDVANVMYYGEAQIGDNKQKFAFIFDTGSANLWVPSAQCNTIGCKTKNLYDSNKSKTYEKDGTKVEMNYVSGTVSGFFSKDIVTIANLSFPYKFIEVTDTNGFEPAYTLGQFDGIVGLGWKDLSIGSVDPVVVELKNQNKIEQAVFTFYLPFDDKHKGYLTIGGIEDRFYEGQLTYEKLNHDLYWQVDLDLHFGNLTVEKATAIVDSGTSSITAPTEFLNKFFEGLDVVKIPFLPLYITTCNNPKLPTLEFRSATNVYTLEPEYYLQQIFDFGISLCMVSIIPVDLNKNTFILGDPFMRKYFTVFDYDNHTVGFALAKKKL
Summary of the method: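 Recombinant proPfPLM I from E. coli BL21 Star (DE3) pLysS inclusion bodies, refolded and purified by anion exchange and size exclusion. Initial rates of cleavage of chromogenic Lys-Pro-Ile-Leu-Phe-Nph-Arg-Leu read spectrophotometrically. Ki from fits: Morrison competitive tight-binding equation, or for weaker binders at least six substrate and two or more inhibitor levels, competitive model.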

[3] = target: Cathepsin D (Homo sapiens) (UniProt P07339); assay: Inhibition of human cathepsin D at 100 uM
Sequence of Cathepsin D (Homo sapiens) (P07339 65-162 limits assumed): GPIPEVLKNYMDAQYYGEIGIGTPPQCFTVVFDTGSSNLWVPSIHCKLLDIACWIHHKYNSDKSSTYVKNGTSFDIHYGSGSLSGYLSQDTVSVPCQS
Sequence of Cathepsin D (Homo sapiens) (P07339 169-412 limits assumed): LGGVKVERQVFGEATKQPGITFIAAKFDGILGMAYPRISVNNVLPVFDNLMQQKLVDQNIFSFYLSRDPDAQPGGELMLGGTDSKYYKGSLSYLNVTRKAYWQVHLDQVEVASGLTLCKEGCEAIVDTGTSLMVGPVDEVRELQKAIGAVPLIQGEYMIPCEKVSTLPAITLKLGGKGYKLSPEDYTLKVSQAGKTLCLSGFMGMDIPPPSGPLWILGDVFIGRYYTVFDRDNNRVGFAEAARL

[4] = target: Plasmepsin II (Plasmodium falciparum) (UniProt P46925); assay: Inhibition of Plasmodium falciparum PLM2-induced human hemoglobin cleavage by SDS-PAGE
Sequence of Plasmepsin II (Plasmodium falciparum) (P46925 125-453 limits assumed): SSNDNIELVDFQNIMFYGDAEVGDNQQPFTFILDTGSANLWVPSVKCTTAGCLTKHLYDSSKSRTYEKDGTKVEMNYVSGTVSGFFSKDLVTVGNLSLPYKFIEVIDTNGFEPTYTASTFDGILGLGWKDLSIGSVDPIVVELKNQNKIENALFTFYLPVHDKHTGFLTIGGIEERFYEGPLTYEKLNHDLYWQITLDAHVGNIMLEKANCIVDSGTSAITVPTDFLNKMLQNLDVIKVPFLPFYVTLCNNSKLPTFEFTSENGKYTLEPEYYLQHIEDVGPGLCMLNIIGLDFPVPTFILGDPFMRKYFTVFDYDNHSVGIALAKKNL
Summary of the method: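 Hemoglobin (10 µg) digested by preactivated recombinant PLM II (200 ng) in 100 mM sodium acetate, pH 4.7, 37 °C, with vehicle or inhibitor for 0, 10, 30 and 60 min. Stopped with SDS loading dye, boiled 5 min, resolved on 18% polyacrylamide gel.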

[5] = Cytotoxicity against human skin fibroblast at 100 uM by MTT assay; assay type: cell-based
Summary of the method: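 Primary human skin-biopsy fibroblasts, 8 × 10⁴ per well, grown in DMEM with 10% fetal calf serum, 1% penicillin/streptomycin and 1% L-glutamine. Proliferation followed by MTT test with or without compounds up to 100 µM.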

[6] = target: Cathepsin D (Homo sapiens) (UniProt P07339); assay: Inhibition of human cathepsin D at 5 uM
[7] = target: Cathepsin D (Homo sapiens) (UniProt P07339); assay: Inhibition of human cathepsin D at 2 uM

| Structure (SMILES) | pIC50 (Plasmodium falciparum [1]) | pKi (Plasmepsin II) | pIC50 (Plasmodium falciparum [2]) | pKi (Plasmepsin I) | inhibition [3] [%] | Activity [4] | Activity [5] [%] | inhibition [6] [%] | inhibition [7] [%] |
| --- | --- | --- | --- | --- | --- | --- | --- | --- | --- |
| CCCCNC(=O)C[C@H](O)[C@H](CC(C)C)NC(=O)[C@@H](NC(=O)c1ccc(Oc2ccc(C(=O)N[C@@H](CC(C)C)C(=O)N[C@@H](CCCCNC(=O)OC(C)(C)C)C(=O)NCCCC(C)Nc3cc(OC)cc4cccnc34)cc2)cc1)C(C)CC (some centres not stated) | 5.46 | 6.39 | 5.39 | 6.64 | – | – | – | – | – |
| CCCCNC(=O)C[C@H](O)[C@H](CC(C)C)NC(=O)[C@@H](NC(=O)c1ccc(Oc2ccc(C(=O)N[C@@H](CC(C)C)C(=O)N[C@@H](CC(C)C)C(=O)NCCCC(C)Nc3cc(OC)cc4cccnc34)cc2)cc1)C(C)CC (some centres not stated) | 5.77 | 6.99 | 5.44 | 7.24 | – | – | – | – | – |
| CCCCNC(=O)C[C@H](O)[C@H](CC(C)C)NC(=O)[C@@H](NC(=O)c1ccc(Oc2ccc(C(=O)N[C@@H](C)C(=O)N[C@@H](CCCCN)C(=O)NCCCC(C)Nc3cc(OC)cc4cccnc34)cc2)cc1)[C@@H](C)CC (some centres not stated) | 5.85 | 7.97 | 6.10 | 7.48 | – | – | – | – | – |
| CCCCNC(=O)C[C@H](O)[C@H](CC(C)C)NC(=O)[C@@H](NC(=O)c1ccc(Oc2ccc(C(=O)NCCCC(C)Nc3cc(OC)cc4cccnc34)cc2)cc1)[C@@H](C)CC (some centres not stated) | 5.70 | 7.95 | 5.66 | 7.09 | – | – | – | – | – |
| CCCCNC(=O)C[C@H](O)[C@H](CC(C)C)NC(=O)[C@@H](NC(=O)c1ccc(Oc2ccc(C(=O)N[C@@H](C)C(=O)N[C@@H](C)C(=O)NCCCC(C)Nc3cc(OC)cc4cccnc34)cc2)cc1)[C@@H](C)CC (some centres not stated) | 5.92 | 8.41 | 5.89 | 9.00 | – | – | – | – | – |
| CCCCNC(=O)C[C@H](O)[C@H](CC(C)C)NC(=O)[C@@H](NC(=O)c1ccc(Oc2ccc(C(=O)N[C@@H](CC(C)C)C(=O)N[C@@H](CCCCN)C(=O)OCCC)cc2)cc1)C(C)CC (some centres not stated) | 5.42 | 8.00 | 5.35 | 7.96 | – | – | – | – | – |
| CCCCNC(=O)C[C@H](O)[C@H](CC(C)C)NC(=O)[C@@H](NC(=O)c1ccc(Oc2ccc(C(=O)N[C@@H](CC(C)C)C(=O)N[C@@H](CCCCNC(=O)OC(C)(C)C)C(=O)OCCC)cc2)cc1)C(C)CC (some centres not stated) | 7.00 | 7.96 | 7.00 | 7.77 | 37 | Active | – | – | – |
| CCCCNC(=O)C[C@H](O)[C@H](CC(C)C)NC(=O)[C@@H](NC(=O)COc1ccc2ccccc2c1)[C@@H](C)CC | 4.81 | 7.23 | 4.64 | 6.14 | – | – | – | – | – |
| CCCCNC(=O)C[C@H](O)[C@H](CC(C)C)NC(=O)[C@@H](NC(=O)c1ccc(Oc2ccc(C(=O)N[C@@H](CC(C)C)C(=O)N[C@@H](C)C(=O)NCCCC(C)Nc3cc(OC)cc4cccnc34)cc2)cc1)[C@@H](C)CC (some centres not stated) | 6.52 | 7.58 | 6.70 | 7.13 | – | Active | 15 | 50 | – |
| CCCCNC(=O)C[C@H](O)[C@H](CC(C)C)NC(=O)[C@@H](NC(=O)c1ccc(Oc2ccc(C(=O)N[C@@H](CC(C)C)C(=O)NCCCC(C)Nc3cc(OC)cc4cccnc34)cc2)cc1)[C@@H](C)CC (some centres not stated) | 6.30 | 7.92 | 6.15 | 6.12 | – | Active | – | – | 30 |
